Results as given in PMC5159748 (Archives of biochemistry and biophysics, 2016).

How the values were obtained:
[1] = target: T1, K346 (Drosophila kinesin-1 motor domain; apo-K346) (Drosophila melanogaster, UniProt P17210); assay: stopped-flow FRET; assay type: binding
T1 sequence (P17210 2-346): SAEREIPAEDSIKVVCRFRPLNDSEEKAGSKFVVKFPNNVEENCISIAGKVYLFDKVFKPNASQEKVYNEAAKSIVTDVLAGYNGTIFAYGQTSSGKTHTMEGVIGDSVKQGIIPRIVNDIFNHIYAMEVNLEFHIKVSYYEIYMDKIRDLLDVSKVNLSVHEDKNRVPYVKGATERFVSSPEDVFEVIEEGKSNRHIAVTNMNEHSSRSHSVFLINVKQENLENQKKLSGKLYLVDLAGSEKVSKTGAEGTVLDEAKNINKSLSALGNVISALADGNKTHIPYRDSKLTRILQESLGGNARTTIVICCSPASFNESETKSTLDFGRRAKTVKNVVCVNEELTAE
In short: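 Apo-K346 (Tev-cleaved, ADP-stripped) at 25 °C in A25 buffer (pH 6.9) with 50 mM KCl and glycerol as indicated. FRET from tyrosines to mdADP: excitation 280 nm, 418 nm long-pass emission. Association: stopped-flow mixing with ≥10-fold excess mdADP, kon = kobs/[mdADP]. Release: 0.84 μM E•mdADP chased with 400 μM MgATP, single-exponential fit. SD from ≥3 transients.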

[2] = target: Microtubules prepared from porcine tubulin, stabilized with paclitaxel (porcine) (UniProt P02550); assay: turbidity increase

Kd [1] [nM] | Kd [2] [nM] | Compound
2 |  | CNc1ccccc1C(=O)O[C@H]1C[C@H](n2cnc3c(N)ncnc32)O[C@@H]1COP(=O)(O)OP(=O)(O)O [mdADP]
 | 1800 | K346, monomeric Drosophila kinesin-1 motor domain (amino acids 2-346) (from UniProt P17210 2-346) (domain or fragment)
